Data: ChEMBL document CHEMBL4680167, “Synthesis and SARs of dopamine derivatives as potential inhibitors of influenza virus PA endonuclease” (Eur J Med Chem, 2020)

Assays:
[1] = tested on: Influenza A virus; assay: Antiviral activity against Influenza A virus (A/WSN/1933(H1N1)) infected in dog MDCK cells assessed as reduction in virus-induced cytopathic effect incubated for 48 hrs by MTT assay; format: functional, organism-based
Procedure, shortened: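 MDCK cells (DMEM, 10% FBS, 37 °C, 5% CO2) were seeded overnight and infected with 100 TCID50 (MOI 3.5×10^-3) of A/WSN/33 for 1 h. Compounds were added at increasing concentrations and cells were cultured about 48 h in FBS-free medium with 0.6 µg/mL TPCK-trypsin. Read-out was MTT, formazan dissolved in DMSO, A570, with CPE checked by microscopy. Triplicates; EC50 is the concentration giving 50% cell protection.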

[2] = Cytotoxicity against dog MDCK cells assessed as reduction in cell viability incubated for 48 hrs by MTT assay; format: cell-based, Canis lupus familiaris
Procedure, shortened: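 Uninfected MDCK cells were seeded overnight, then exposed to increasing compound concentrations or 0.1% DMSO blank for 48 h. Viability was read by MTT; CC50 is the concentration killing 50% of cells.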

[3] = Selectivity index, ratio of CC50 for dog MDCK cells to EC50 for Influenza A virus (A/WSN/1933(H1N1)) infected in dog MDCK cells; format: toxicity, cell-based; conditions: read-out: Ratio CC50/EC50
[4] = (§1) Binding affinity to recombinant Influenza A virus (A/USA:Huston/AA/1945 H1N1)) N-terminal His6-tagged PA endonuclease assessed as dissociation constant by SPR analysis
Procedure, shortened: (§2)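 For SPR, compounds were printed in 5 repeats on a photo-cross-linker chip. The surface was primed with HBS-EP (10 mM HEPES pH 7.0, 150 mM NaCl, 3 mM EDTA, 0.005% P20), then with running buffer (PBS, 5% DMSO). PA_N at 10, 20, 40, 80 and 160 nM in running buffer was injected 600 s at 0.5 µL/s, followed by 360 s dissociation.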

[5] = Inhibition of recombinant Influenza A virus (A/USA:Huston/AA/1945 H1N1)) N-terminal His6-tagged PA endonuclease using 6FAM-TGGCAATATCAGCTCCACA-MGBN DNA probe as substrate by TR-FRET assay
Procedure, shortened: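 Recombinant PA_N cleavage was followed by FRET on a TaqMan-like probe: 5'-FAM, 19 nucleotides, 3'-MGBNFQ quencher, excitation 492 nm. Cleavage frees FAM fluorescence. Percentage inhibition was plotted against log compound concentration; mean ± SD of eleven independent experiments.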

[6] = tested on: Influenza A virus; assay: as §1; procedure, shortened: as §2

Row | Compound | EC50 [1] [µM] | CC50 at 48 h [2] [µM] | selectivity ratio [3] | Kd [4] [µM] | EC50 [5] [µM] | Activity [6]
1 | O=C(NCCc1ccc(O)c(O)c1)c1ccc(O)c(O)c1 | 10.2 | 154 | 15 |  |  | 
2 | O=C(Cc1ccc(O)c(O)c1)OCCc1ccc(O)c(O)c1 [BLAPSIN A] | > 30 |  |  |  |  | 
3 | O=C(O[C@@H]1Cc2c(O)cc(O)cc2O[C@@H]1c1cc(O)c(O)c(O)c1)c1cc(O)c(O)c(O)c1 [EPIGALOCATECHIN GALLATE] | 28.9 | > 200 | > 6.9 | 0.956 | 6.45 | 
4 | O=C1c2cc(=O)ccn2N([C@@H]2c3ccccc3SCc3c2ccc(F)c3F)[C@@H]2COCCN12 |  |  |  | 0.000208 |  | 
5 | Oc1ccc(CCNC(=S)Cc2ccc(O)c(O)c2)cc1O | 7.01 | > 200 | > 45.7 |  | 1.29 | 
6 | O=C(NCCc1ccc(O)c(O)c1)c1cccc(O)c1 | 13.1 | > 200 | > 15.3 |  |  | 
7 | O=C(CCc1ccc(O)c(O)c1)N1CCc2cc(O)c(O)cc2C1 | 18.6 | 197 | 10.6 |  |  | 
8 | O=C(Cc1ccc(O)c(O)c1)NCCc1ccc(O)c(O)c1 | 2.46 | > 200 | > 81.3 | 0.0263 | 0.312 | Dose-dependent effect
9 | CCC(CC)[C@H](NC(C)=O)[C@@H]1[C@H](O)[C@@H](C(=O)O)C[C@H]1NC(=N)N [PERAMIVIR ANHYDROUS] | 5.26 | > 200 | > 38 |  |  | 
10 | O=C(CCc1ccc(O)c(O)c1)NCCc1ccc(O)c(O)c1 | 4.94 | > 200 | > 64.8 |  | 0.842 | 
11 | O=C(NCCc1ccc(O)c(O)c1)c1ccccc1O | > 30 |  |  |  |  | 
12 | O=C(Cc1ccc(O)c(O)c1)N1CCc2cc(O)c(O)cc2C1 | 2.58 | 151 | 58.5 | 0.0942 | 0.489 | Dose-dependent effect
13 | O=C(NCCc1ccc(O)c(O)c1)c1cccc(O)c1O | > 30 |  |  |  |  | 
14 | O=C(c1ccc(O)c(O)c1)N1CCc2cc(O)c(O)cc2C1 | 3.1 | 133 | 43 |  | 0.577 | 
15 | O=C(NCCc1ccc(O)c(O)c1)c1ccc(O)cc1 | 12.7 | > 200 | > 25.2 |  |  | 
16 | O=C(NCCc1ccc(O)c(O)c1)c1cc(O)c(O)c(O)c1 | > 30 |  |  |  |  | 
